Source: PubChem BioAssay AID624007 (Broad Institute, 2012)
A number with no mark means an inactive call.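 The calls were made as follows: active = compounds lowering the uptake signal whose fitted half-maximal concentration is at most twice their top valid dose; inconclusive = flat curve between 30% and 70% signal loss, or poor fit; inactive = opposite direction, flat near zero, or potency beyond limit.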

Assay: DiI-HDL uptake inhibition in parental ldlA7 cells, dose response, counter-screen for SR-BI HDL uptake inhibitor project, cell-based, CHO ldlA7, fluorescence, dry powder, set 2 (AID 624007)
Conditions: 3 h, at 35000 nM
How it was run: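 Material: LDL receptor-deficient parental CHO ldlA7 cells; medium: HEPES-buffered (pH 7.4) F12 plus 0.5% fatty acid-free BSA; reagent: DiI-labelled HDL, 10 µg/mL final; dosing: test compounds delivered by pin transfer; incubation: 3 h exposure at 37 °C; measured by: DiI fluorescence, bottom read, Ex 550/Em 595 nm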
Molecule `C=CCOC(=O)N(C)C[C@@H]1Oc2ccc(NC(=O)OCC3c4ccccc4-c4ccccc43)cc2C(=O)N([C@H](C)CO)C[C@H]1C` has a DiI-HDL uptake signal change vs neutral control (%), lower = more inhibition of 18.3%. Molecule `CC(C)NC(=O)Nc1ccc2c(c1)C(=O)N([C@@H](C)CO)C[C@@H](C)[C@H](CN(C)S(=O)(=O)c1ccc(Cl)cc1)O2` has a DiI-HDL uptake signal change vs neutral control (%), lower = more inhibition of -2.49%. With `C=CCOC(=O)N(C)C[C@@H]1Oc2ccc(NC(=O)NC(C)C)cc2C(=O)N([C@H](C)CO[Si](C)(C)C(C)(C)C)C[C@H]1C` the DiI-HDL uptake signal change vs neutral control (%), lower = more inhibition was 18.2%. Work on `C=CCOC(=O)N(C)C[C@@H]1Oc2ccc(N)cc2C(=O)N([C@H](C)CO[Si](C)(C)C(C)(C)C)C[C@H]1C` yielded a DiI-HDL uptake signal change vs neutral control (%), lower = more inhibition of 4.25%.
